One assay deals with Clavispora lusitaniae. Put plainly: Antifungal activity against Candida lusitaniae CBS 6936 assessed as growth inhibition after 48 hrs by broth microdilution method. It counts as functional. The following applies: CBS 6936, 48 h. Put shortly:
(§1)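 CLSI broth microdilution with serial 2-fold dilutions in RPMI AutoMod medium. Inoculum from a 0.5 McFarland suspension (10^6 cfu/mL). Plates incubated 48 h at 32 °C, then OD read at 630 nm. MIC95 is the lowest concentration giving 95% growth inhibition versus untreated control. Mean of two independent experiments, each run in triplicate.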

Another assay relates to Nakaseomyces glabratus. Kind of assay: Antifungal activity against Candida glabrata ATCC 90030 assessed as growth inhibition after 48 hrs by broth microdilution method. It counts as functional. The following applies: ATCC 90030, 48 h. Put shortly:
as §1

Assay [1] concerns Candida albicans. Kind of assay: Antifungal activity against Candida albicans SC5314 ATCC MYA-2876 assessed as growth inhibition after 48 hrs by broth microdilution method. The assay is classed as functional. The following applies: SC5314 ATCC MYA-2876, 48 h. Put shortly:
as §1

The next assay has as its system Candida parapsilosis. Put plainly: Antifungal activity against Candida parapsilosis ATCC 22019 assessed as growth inhibition after 48 hrs by broth microdilution method. The assay is classed as functional. The following applies: Lodderomyces parapsilosis, ATCC 22019, 48 h. Put shortly:
as §1

Another assay deals with Debaryomyces hansenii. Kind of assay: Antifungal activity against Candida famata VKMY-9 assessed as growth inhibition after 48 hrs by broth microdilution method. The assay is classed as functional. The conditions noted are these: VKMY-9, 48 h. The method, boiled down:
as §1

The subject of assay [2] is Candida tropicalis. Kind of assay: Antifungal activity against Candida tropicalis ATCC MYA-3404/T1 assessed as growth inhibition after 48 hrs by broth microdilution method. The assay is classed as functional. The conditions noted are these: ATCC MYA-3404/T1, 48 h. The method, boiled down:
as §1

The next assay concerns Kluyveromyces marxianus. Put plainly: Antifungal activity against Candida kefyr clinical isolate assessed as growth inhibition after 48 hrs by broth microdilution method. The assay is classed as functional. The method, boiled down:
as §1

The test system of another assay is Candida dubliniensis. Kind of assay: Antifungal activity against Candida dubliniensis ATCC MYA-646 assessed as growth inhibition after 48 hrs by broth microdilution method. The assay is classed as functional. The conditions noted are these: ATCC MYA-646, 48 h. Put shortly:
as §1

The test system of a further assay is Pichia kudriavzevii. Put plainly: Antifungal activity against Candida krusei ATCC 6258 assessed as growth inhibition after 48 hrs by broth microdilution method. The assay is classed as functional. The following applies: ATCC 6258, 48 h. Put shortly:
as §1

The subject of another assay is [Candida] inconspicua. Kind of assay: Antifungal activity against Candida inconspicua clinical isolate assessed as growth inhibition after 48 hrs by broth microdilution method. The assay is classed as functional. The conditions noted are these: Pichia inconspicua. Put shortly:
as §1

Assay [3] deals with Meyerozyma guilliermondii. Put plainly: Antifungal activity against Candida guilliermondii ATCC 6260 assessed as growth inhibition after 48 hrs by broth microdilution method. The following applies: ATCC 6260, 48 h. It counts as functional. Put shortly:
as §1

Another assay relates to Pichia norvegensis. Put plainly: Antifungal activity against Candida norvegensis clinical isolate assessed as growth inhibition after 48 hrs by broth microdilution method. The assay is classed as functional. Put shortly:
as §1

The test system of assay [4] is Candida tropicalis. Kind of assay: Antifungal activity against Candida tropicalis ATCC MYA-3404/T1 assessed as growth inhibition at 300 ug/ml after 48 hrs by broth microdilution method. The assay is classed as functional, organism-based. Put shortly: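 Broth microdilution per CLSI, serial 2-fold dilutions in RPMI AutoMod medium; inoculum 0.5 McFarland (10^6 cfu/mL). Incubation 48 h at 32 °C, OD 630 nm read; activity judged against untreated control, MIC95 being lowest concentration giving 95% growth inhibition; 300 μg/mL highest concentration tested. Two independent experiments, each in triplicate; mean values.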

In assay [5] the test system is Candida albicans. Kind of assay: Antifungal activity against Candida albicans SC5314 ATCC MYA-2876 assessed as growth inhibition at 300 ug/ml after 48 hrs by broth microdilution method. The assay is classed as functional, organism-based. The method, boiled down: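 Broth microdilution in RPMI AutoMod medium against SC5314, tested up to 300 μg/mL, the highest concentration used. Inoculum from a 0.5 McFarland suspension (10^6 cfu/mL). Incubated 48 h at 32 °C, growth read as OD at 630 nm. Activity judged as 95% growth inhibition versus control. Two independent experiments, each in triplicate.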

Assay [6] deals with Candida albicans. Put plainly: Antifungal activity against Candida albicans SC5314 ATCC MYA-2876 assessed as inhibition of hyphal formation at 14 ug/ml after 48 hrs by microscopy. The assay is classed as functional, organism-based. Put shortly: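 Yeast-to-hyphae transition of SC5314 examined after 48 h at 32 °C in RPMI medium. Cells exposed to 7, 14 or 28 μg/mL alongside untreated control cells. Hyphal formation assessed by comparing cell morphology between treated and control cultures.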

The values that follow come from ChEMBL document CHEMBL3352329, “Antifungal activity of resveratrol derivatives against Candida species” (2014).

Values after ≈ are worked out from the molar mass of the structure shown. Active and inactive are the calls of the source. The rule behind the calls is not given here.

Turning to `COc1ccc(/C=C/c2cc(O)cc(OC)c2)cc1`, the MIC95 with Clavispora lusitaniae came to 37 mg/L (≈ 144 µM); with Nakaseomyces glabratus, 37 mg/L (≈ 144 µM); with Candida albicans [1], 37 mg/L (≈ 144 µM); in the assay on Candida parapsilosis it was 18 mg/L (≈ 70.2 µM); with Debaryomyces hansenii, 9 mg/L (≈ 35.1 µM); in the assay with Candida tropicalis [2], 27 mg/L (≈ 105 µM). Further, the MIC95 with Kluyveromyces marxianus came out at 18 mg/L (≈ 70.2 µM); in the assay on Candida dubliniensis, 18 mg/L (≈ 70.2 µM); in the assay on Pichia kudriavzevii, 37 mg/L (≈ 144 µM); in [Candida] inconspicua, 37 mg/L (≈ 144 µM); in assay [3], 18 mg/L (≈ 70.2 µM); in the assay on Pichia norvegensis, 37 mg/L (≈ 144 µM).
Take `COc1cc(O)cc(/C=C/c2ccc(O)cc2)c1`: the MIC95 in the assay with Clavispora lusitaniae is 300 mg/L (≈ 1240 µM); in the assay with Nakaseomyces glabratus, 300 mg/L (≈ 1240 µM); with Candida albicans [1], 300 mg/L (≈ 1240 µM); with Candida parapsilosis, 300 mg/L (≈ 1240 µM); in the assay with Debaryomyces hansenii, 18 mg/L (≈ 74.3 µM); with Kluyveromyces marxianus, 150 mg/L (≈ 619 µM). Moreover, the MIC95 in the assay with Candida dubliniensis was found to be 150 mg/L (≈ 619 µM); in the assay on Pichia kudriavzevii it was 300 mg/L (≈ 1240 µM); in assay [Candida] inconspicua, 300 mg/L (≈ 1240 µM); in [3] it was 150 mg/L (≈ 619 µM); in the assay on Pichia norvegensis, 300 mg/L (≈ 1240 µM). Besides, the “growth inhibition (GI)” value in the assay with Candida tropicalis [4] is “inactive”.
As to `CC(=O)Oc1cc(/C=C/c2ccc(O)cc2)cc(OC(C)=O)c1`, the “growth inhibition (GI)” value with Candida albicans [5] is “inactive”.
As for `CC(=O)Oc1cc(O)cc(/C=C/c2ccc(O)cc2)c1`, the “growth inhibition (GI)” value in the assay with Candida albicans [5] was “inactive”.
`CC(=O)Oc1ccc(/C=C/c2cc(O)cc(OC(C)=O)c2)cc1`: in the assay with Candida albicans [5], the “growth inhibition (GI)” value is “inactive”.
As for `CC(=O)Oc1ccc(/C=C/c2cc(OC(C)=O)cc(OC(C)=O)c2)cc1`, in the assay on Candida albicans [5], the “growth inhibition (GI)” value was “inactive”.
On the same count and under the same terms, in the case of `CC(=O)Oc1ccc(/C=C/c2cc(OC(C)=O)cc3c2[C@H](c2cc(OC(C)=O)cc(OC(C)=O)c2)[C@@H](c2ccc(OC(C)=O)cc2)O3)cc1` it was “inactive”.
Take `COc1ccc(/C=C/c2cc(OC)cc(OC)c2)cc1`: in the assay on Candida albicans [5], the “growth inhibition (GI)” value was “inactive”.
Still for that read-out and setting: in the case of `OC[C@H]1O[C@@H](Oc2cc(O)cc(/C=C/c3ccc(O)cc3)c2)[C@H](O)[C@@H](O)[C@@H]1O` it was “inactive”; in that of `Oc1ccc(/C=C/c2cc(O)cc(O)c2)cc1`, “inactive”.
The same measure, in the same setting: in the case of `Oc1ccc([C@H]2c3c(O)cc(O)cc3[C@H]3c4c(cc(O)cc4[C@@H]2O)O[C@@H]3c2ccc(O)cc2)cc1` it was “inactive”.
With `Oc1ccc([C@H]2Oc3ccc(/C=C/c4cc(O)cc5c4[C@@H](c4cc(O)cc(O)c4)[C@H](c4ccc(O)cc4)O5)cc3[C@@H]2c2cc(O)cc3c2[C@H](c2cc(O)cc(O)c2)[C@@H](c2ccc(O)cc2)O3)cc1` (mixture of isomers), the MIC95 is 300 mg/L in the assay on Clavispora lusitaniae; 300 mg/L with Nakaseomyces glabratus; 300 mg/L with Candida albicans [1]; 300 mg/L in the assay with Candida parapsilosis; 18 mg/L with Debaryomyces hansenii; 150 mg/L in the assay on Kluyveromyces marxianus. In addition, the MIC95 in the assay on Candida dubliniensis was found to be 150 mg/L; in the assay with Pichia kudriavzevii, 300 mg/L; in assay [Candida] inconspicua, 300 mg/L; in assay [3], 150 mg/L; in the assay on Pichia norvegensis, 300 mg/L. Besides, in the assay on Candida tropicalis [4], the “growth inhibition (GI)” value was “inactive”.
For `COc1ccc(/C=C/c2cc(OC)cc3c2[C@H](c2cc(OC)cc(OC)c2)[C@@H](c2ccc(OC)cc2)O3)cc1` (relative stereo), in the assay on Candida albicans [5], the “growth inhibition (GI)” value is “inactive”.
As for `Oc1ccc(/C=C/c2cc(O)cc3c2[C@H](c2cc(O)cc(O)c2)[C@@H](c2ccc(O)cc2)O3)cc1` (relative stereo), in the assay with Candida albicans [5], the “growth inhibition (GI)” value was “inactive”.
Take `Nc1nc(=O)[nH]cc1F` [FLUCYTOSINE]: the MIC95 in the assay with Clavispora lusitaniae turned out to be 2 mg/L (≈ 15.5 µM); with Nakaseomyces glabratus it was 4 mg/L (≈ 31 µM); with Candida albicans [1], 2 mg/L (≈ 15.5 µM); in the assay with Candida parapsilosis, 4 mg/L (≈ 31 µM); in the assay with Debaryomyces hansenii it was 2 mg/L (≈ 15.5 µM); with Candida tropicalis [2] it was 4 mg/L (≈ 31 µM). For the same compound, the MIC95 was found to be 4 mg/L (≈ 31 µM) in the assay with Kluyveromyces marxianus; 2 mg/L (≈ 15.5 µM) in the assay on Candida dubliniensis; 4 mg/L (≈ 31 µM) in the assay with Pichia kudriavzevii; 4 mg/L (≈ 31 µM) in assay [Candida] inconspicua; 2 mg/L (≈ 15.5 µM) in [3]; 4 mg/L (≈ 31 µM) in the assay on Pichia norvegensis.
Regarding `COc1cc(/C=C/c2ccc(O)cc2)cc(OC)c1` [PTEROSTILBENE], the MIC95 amounted to 28 mg/L (≈ 109 µM) in the assay on Clavispora lusitaniae; 28 mg/L (≈ 109 µM) in the assay on Nakaseomyces glabratus; 28 mg/L (≈ 109 µM) in the assay on Candida albicans [1]; 14 mg/L (≈ 54.6 µM) with Candida parapsilosis; 7 mg/L (≈ 27.3 µM) in the assay with Debaryomyces hansenii; 28 mg/L (≈ 109 µM) with Candida tropicalis [2]. For the same compound, the MIC95 is 14 mg/L (≈ 54.6 µM) in the assay with Kluyveromyces marxianus; 14 mg/L (≈ 54.6 µM) with Candida dubliniensis; 28 mg/L (≈ 109 µM) in the assay with Pichia kudriavzevii; 28 mg/L (≈ 109 µM) in assay [Candida] inconspicua; 7 mg/L (≈ 27.3 µM) in assay [3]; 28 mg/L (≈ 109 µM) in the assay on Pichia norvegensis. Moreover, in the assay on Candida albicans [6], the inhibition entry was “Active”.
With `COc1ccc(/C=C/c2cc(O)cc(O)c2)cc1` [RESVERATROL 4'-METHYL ETHER], the MIC95 with Clavispora lusitaniae stood at 300 mg/L (≈ 1240 µM); with Nakaseomyces glabratus it was 150 mg/L (≈ 619 µM); in the assay with Candida albicans [1], 150 mg/L (≈ 619 µM); in the assay on Candida parapsilosis it was 300 mg/L (≈ 1240 µM); with Debaryomyces hansenii, 18 mg/L (≈ 74.3 µM); in the assay with Candida tropicalis [2], 300 mg/L (≈ 1240 µM). For the same compound, the MIC95 in the assay on Kluyveromyces marxianus was 150 mg/L (≈ 619 µM); in the assay with Candida dubliniensis it was 150 mg/L (≈ 619 µM); with Pichia kudriavzevii, 150 mg/L (≈ 619 µM); in assay [Candida] inconspicua it was 300 mg/L (≈ 1240 µM); in [3], 150 mg/L (≈ 619 µM); in the assay on Pichia norvegensis it was 75 mg/L (≈ 310 µM).
